Test results as given in ChEMBL document CHEMBL3804768, “Structure-Activity Relationship Studies of Mitogen Activated Protein Kinase Interacting Kinase (MNK) 1 and 2 and BCR-ABL1 Inhibitors Targeting Chronic Myeloid Leukemic Cells” (J Med Chem, 2016).
≈ marks a conversion by molar mass, not a printed value.

How the values were obtained:
[1] = Half life in CD1 mouse at 10 mg/kg, iv; format: ADME, organism-based; conditions: in vivo
[2] = Antiproliferative activity against human BV173 cells after 48 hrs by Cell-Titer-Glo luminescent cell viability assay; format: functional; conditions: BV-173, 48 h
Summary of the method: (§1)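 Cells seeded at 5000 per well in growth medium, exposed to serial doses from 0.003 μM to 50 μM for 48 h at 37 °C, 5% CO2. Viability was read by CellTiter-Glo luminescence and GI50 taken from the dose-response curve. Dose response was run in triplicate and the curve repeated twice. K562 eIF4E-overexpressing cells were cultured in RPMI with 10% FBS.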

[3] = Thermodynamic solubility in pH 4 pION buffer at 500 uM incubated for 18 hrs by UV-spectrophotometry; format: physicochemical; conditions: read-out: Therm_solubility
[4] = Antiproliferative activity against human JURL-MK1 cells after 48 hrs by Cell-Titer-Glo luminescent cell viability assay; format: functional; conditions: JURL-MK1, 48 h
[5] = target: Proto-oncogene tyrosine-protein kinase receptor Ret (Homo sapiens, UniProt P07949); experiment: Inhibition of human recombinant RET expressed in sf21 cells at 1 uM using Poly(Glu:Tyr) as substrate in presence of [gamma32P]ATP
Cytochrome P450 3A4 = Cytochrome P450 3A4 (Homo sapiens, UniProt P08684); experiment: Inhibition of CYP3A4 (unknown origin); format: ADME
Chain of Cytochrome P450 3A4 (P08684 whole entry): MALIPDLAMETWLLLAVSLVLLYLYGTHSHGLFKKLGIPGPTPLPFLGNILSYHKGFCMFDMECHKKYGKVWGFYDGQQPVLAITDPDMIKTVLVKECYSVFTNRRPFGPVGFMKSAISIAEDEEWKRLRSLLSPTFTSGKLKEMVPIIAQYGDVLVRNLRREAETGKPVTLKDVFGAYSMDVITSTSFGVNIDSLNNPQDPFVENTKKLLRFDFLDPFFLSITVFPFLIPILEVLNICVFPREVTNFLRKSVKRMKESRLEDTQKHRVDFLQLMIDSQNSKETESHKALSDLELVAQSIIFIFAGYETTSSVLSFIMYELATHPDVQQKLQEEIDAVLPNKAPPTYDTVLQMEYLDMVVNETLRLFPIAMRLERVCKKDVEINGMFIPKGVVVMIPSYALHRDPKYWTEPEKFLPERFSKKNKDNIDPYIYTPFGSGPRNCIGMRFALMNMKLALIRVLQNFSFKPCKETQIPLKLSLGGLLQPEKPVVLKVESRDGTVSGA

[6] = target: T1, Mast/stem cell growth factor receptor Kit (Homo sapiens, UniProt P10721); experiment: Inhibition of human recombinant c-KIT expressed in insect cells at 1 uM using Poly(Glu:Tyr) as substrate in presence of [gamma32P]ATP
T1 sequence (P10721 whole entry): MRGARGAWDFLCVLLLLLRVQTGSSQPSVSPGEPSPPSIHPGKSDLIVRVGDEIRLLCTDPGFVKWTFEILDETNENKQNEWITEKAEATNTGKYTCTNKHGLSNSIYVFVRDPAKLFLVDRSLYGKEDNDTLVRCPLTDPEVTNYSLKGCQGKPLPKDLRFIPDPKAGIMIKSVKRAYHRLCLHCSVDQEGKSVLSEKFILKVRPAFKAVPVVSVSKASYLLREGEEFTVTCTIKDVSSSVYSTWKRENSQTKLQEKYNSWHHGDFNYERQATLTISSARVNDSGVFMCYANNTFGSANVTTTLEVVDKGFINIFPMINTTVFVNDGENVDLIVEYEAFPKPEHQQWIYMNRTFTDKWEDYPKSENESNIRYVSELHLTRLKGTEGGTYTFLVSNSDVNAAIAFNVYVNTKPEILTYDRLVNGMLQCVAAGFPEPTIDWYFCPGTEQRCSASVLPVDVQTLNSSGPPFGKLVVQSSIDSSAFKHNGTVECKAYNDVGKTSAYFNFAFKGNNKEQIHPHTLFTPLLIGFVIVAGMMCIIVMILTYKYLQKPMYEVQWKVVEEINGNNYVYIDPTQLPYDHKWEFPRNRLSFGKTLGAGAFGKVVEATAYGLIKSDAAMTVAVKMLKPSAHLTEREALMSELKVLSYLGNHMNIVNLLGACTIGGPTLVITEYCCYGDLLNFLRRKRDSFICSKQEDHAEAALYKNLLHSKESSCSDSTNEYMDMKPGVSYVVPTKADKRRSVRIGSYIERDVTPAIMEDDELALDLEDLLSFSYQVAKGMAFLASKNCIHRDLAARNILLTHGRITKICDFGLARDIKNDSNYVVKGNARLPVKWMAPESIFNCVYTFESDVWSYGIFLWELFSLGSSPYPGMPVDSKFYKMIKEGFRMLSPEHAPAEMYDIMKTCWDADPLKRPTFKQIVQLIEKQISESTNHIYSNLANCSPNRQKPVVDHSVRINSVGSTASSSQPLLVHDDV

[7] = Clearance in CD1 mouse at 10 mg/kg, iv; format: ADME, organism-based; conditions: in vivo
[8] = target: MAP kinase-interacting serine/threonine-protein kinase 1/2 (Homo sapiens, UniProt Q9HBH9+Q9BUB5); experiment: Inhibition of MNK1/MNK2 in human HeLa cells assessed as reduction in phosphorylation of eIF4E at Ser209 after 2 hrs by AlphaScreen SureFire assay; format: cell-based
Summary of the method: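 HeLa cells were grown in DMEM with 10% FBS and penicillin/streptomycin, seeded at 30,000 per well and left 24 h. They were then exposed to serially diluted compound in serum-free DMEM for 2 h at 37 °C and lysed with shaking for 20 min. Phospho-eIF4E Ser209 was read by AlphaScreen SureFire with 2 h acceptor and 2 h donor steps at room temperature. Dose response was run in triplicate.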

Mus musculus [9] = experiment: Toxicity in NOD-SCID mouse xenografted with human K562 cells over expressing eIF4E assessed as body weight loss at 100 mg/kg, po qd administered through oral gavage for 14 days; format: organism-based; conditions: in vivo, 336 h
Bcr/Abl fusion protein = Bcr/Abl fusion protein (Homo sapiens, UniProt P00519); experiment: Inhibition of BCR fused full length human recombinant N-terminal His-tagged ABL (2 to 1130 residues) expressed in baculovirus expression system using FL-peptide 2 substrate preincubated for 10 mins followed by substrate addition measured after 60 mins by mobility shift assay
[10] = Cmax in CD1 mouse at 50 mg/kg, po; format: ADME, organism-based; design: dose 50 mg/kg, route oral; conditions: in vivo
[11] = target: MAP kinase-interacting serine/threonine-protein kinase 2 (Homo sapiens, UniProt Q9HBH9); experiment: Inhibition of N-terminal GST-tagged MNK2 kinase domain (72 to 385 residues) (unknown origin) expressed in Escherichia coli BL21(DE3) cells using JH3 peptide substrate preincubated for 10 mins followed by substrate addition measured after 60 mins by mobility shift assay
[12] = target: Platelet-derived growth factor receptor alpha (Homo sapiens, UniProt P16234); experiment: Inhibition of human recombinant PDGFRalpha expressed in sf21 cells at 1 uM using Poly(Glu:Tyr) as substrate in presence of [gamma32P]ATP
[13] = target: T2, Vascular endothelial growth factor receptor 2 (Homo sapiens, UniProt P35968); experiment: Inhibition of human recombinant VEGFR2 expressed in sf21 cells at 1 uM using Poly(Glu:Tyr) as substrate in presence of [gamma32P]ATP
T2 sequence (P35968 whole entry): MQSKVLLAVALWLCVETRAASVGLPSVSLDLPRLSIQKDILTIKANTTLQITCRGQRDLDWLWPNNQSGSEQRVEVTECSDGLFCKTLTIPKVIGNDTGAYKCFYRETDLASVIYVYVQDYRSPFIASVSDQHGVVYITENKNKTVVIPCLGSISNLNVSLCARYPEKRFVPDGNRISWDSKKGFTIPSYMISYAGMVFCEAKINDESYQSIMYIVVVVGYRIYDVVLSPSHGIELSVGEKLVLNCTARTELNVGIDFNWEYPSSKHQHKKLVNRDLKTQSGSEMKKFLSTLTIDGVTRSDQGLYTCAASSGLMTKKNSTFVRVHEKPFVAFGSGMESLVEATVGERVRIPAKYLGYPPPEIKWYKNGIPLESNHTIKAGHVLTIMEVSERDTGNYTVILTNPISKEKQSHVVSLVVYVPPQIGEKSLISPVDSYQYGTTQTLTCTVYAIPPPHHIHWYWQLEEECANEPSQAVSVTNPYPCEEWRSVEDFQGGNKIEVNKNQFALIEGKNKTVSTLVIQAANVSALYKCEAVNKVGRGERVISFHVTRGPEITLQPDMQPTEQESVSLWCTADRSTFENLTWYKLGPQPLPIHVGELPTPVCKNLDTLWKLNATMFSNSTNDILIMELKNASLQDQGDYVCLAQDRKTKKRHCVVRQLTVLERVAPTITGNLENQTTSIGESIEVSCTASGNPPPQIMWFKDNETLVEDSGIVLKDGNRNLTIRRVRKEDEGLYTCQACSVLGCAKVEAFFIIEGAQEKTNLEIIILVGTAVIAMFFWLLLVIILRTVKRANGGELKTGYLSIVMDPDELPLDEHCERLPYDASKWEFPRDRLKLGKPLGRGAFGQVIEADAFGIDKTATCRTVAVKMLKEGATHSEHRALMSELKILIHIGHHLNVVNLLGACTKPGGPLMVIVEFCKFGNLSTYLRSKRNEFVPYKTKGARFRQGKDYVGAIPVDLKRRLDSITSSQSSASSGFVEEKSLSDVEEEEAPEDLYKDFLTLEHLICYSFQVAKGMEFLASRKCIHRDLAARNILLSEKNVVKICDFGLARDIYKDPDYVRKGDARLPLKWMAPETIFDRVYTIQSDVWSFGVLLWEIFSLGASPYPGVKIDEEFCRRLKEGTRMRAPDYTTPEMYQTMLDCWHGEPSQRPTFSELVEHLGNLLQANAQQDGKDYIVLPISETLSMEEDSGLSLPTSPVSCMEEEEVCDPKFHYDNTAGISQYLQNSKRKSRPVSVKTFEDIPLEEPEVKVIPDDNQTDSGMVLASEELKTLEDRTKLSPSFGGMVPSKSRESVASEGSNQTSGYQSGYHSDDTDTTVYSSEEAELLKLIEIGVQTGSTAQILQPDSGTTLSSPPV

[14] = Antiproliferative activity against human EM2 cells after 48 hrs by Cell-Titer-Glo luminescent cell viability assay; format: functional; conditions: EM-2, 48 h; summary of the method: as §1
[15] = target: T1, Mast/stem cell growth factor receptor Kit; experiment: Inhibition of human recombinant c-KIT expressed in insect cells using Poly(Glu:Tyr) as substrate in presence of [gamma32P]ATP
[16] = target: T2, Vascular endothelial growth factor receptor 2; experiment: Inhibition of human recombinant VEGFR2 expressed in sf21 cells using Poly(Glu:Tyr) as substrate in presence of [gamma32P]ATP
[17] = target: Fibroblast growth factor receptor 2 (Homo sapiens, UniProt P21802); experiment: Inhibition of human recombinant FGFR2 expressed in sf21 cells using Poly(Glu:Tyr) as substrate in presence of [gamma32P]ATP
Chain of Fibroblast growth factor receptor 2 (P21802 whole entry): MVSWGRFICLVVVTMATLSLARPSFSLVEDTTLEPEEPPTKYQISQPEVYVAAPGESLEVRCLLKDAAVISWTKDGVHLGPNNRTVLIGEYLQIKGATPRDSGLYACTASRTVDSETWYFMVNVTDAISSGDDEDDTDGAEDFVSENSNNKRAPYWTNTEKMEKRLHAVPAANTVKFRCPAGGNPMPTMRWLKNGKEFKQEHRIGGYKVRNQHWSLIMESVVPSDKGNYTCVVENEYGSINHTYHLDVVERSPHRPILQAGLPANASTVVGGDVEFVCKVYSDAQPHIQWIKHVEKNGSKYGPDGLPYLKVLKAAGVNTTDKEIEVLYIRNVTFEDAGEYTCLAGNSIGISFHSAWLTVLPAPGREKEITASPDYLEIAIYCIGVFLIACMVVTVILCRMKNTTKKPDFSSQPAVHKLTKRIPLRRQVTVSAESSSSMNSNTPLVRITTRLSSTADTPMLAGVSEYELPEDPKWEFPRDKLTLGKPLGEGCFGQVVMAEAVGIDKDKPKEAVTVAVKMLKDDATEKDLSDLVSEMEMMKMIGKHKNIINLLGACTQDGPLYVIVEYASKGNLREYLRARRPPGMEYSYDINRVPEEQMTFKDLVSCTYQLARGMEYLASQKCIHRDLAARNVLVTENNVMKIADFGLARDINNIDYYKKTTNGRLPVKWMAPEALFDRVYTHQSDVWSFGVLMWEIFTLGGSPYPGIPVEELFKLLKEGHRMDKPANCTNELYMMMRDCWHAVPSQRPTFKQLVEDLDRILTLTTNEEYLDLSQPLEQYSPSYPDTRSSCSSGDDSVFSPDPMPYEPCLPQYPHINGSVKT

[18] = target: Receptor-type tyrosine-protein kinase FLT3 (Homo sapiens) (UniProt P36888); experiment: Inhibition of human recombinant FLT3 expressed in sf21 cells at 1 uM using Poly(Glu:Tyr) as substrate in presence of [gamma32P]ATP
[19] = Permeability of compound by PAMPA; format: ADME; conditions: read-out: permeability
Cytochrome P450 2D6 = Cytochrome P450 2D6 (Homo sapiens, UniProt P10635); experiment: Inhibition of CYP2D6 (unknown origin); format: ADME
Chain of Cytochrome P450 2D6 (P10635 whole entry, the tested form may be a part): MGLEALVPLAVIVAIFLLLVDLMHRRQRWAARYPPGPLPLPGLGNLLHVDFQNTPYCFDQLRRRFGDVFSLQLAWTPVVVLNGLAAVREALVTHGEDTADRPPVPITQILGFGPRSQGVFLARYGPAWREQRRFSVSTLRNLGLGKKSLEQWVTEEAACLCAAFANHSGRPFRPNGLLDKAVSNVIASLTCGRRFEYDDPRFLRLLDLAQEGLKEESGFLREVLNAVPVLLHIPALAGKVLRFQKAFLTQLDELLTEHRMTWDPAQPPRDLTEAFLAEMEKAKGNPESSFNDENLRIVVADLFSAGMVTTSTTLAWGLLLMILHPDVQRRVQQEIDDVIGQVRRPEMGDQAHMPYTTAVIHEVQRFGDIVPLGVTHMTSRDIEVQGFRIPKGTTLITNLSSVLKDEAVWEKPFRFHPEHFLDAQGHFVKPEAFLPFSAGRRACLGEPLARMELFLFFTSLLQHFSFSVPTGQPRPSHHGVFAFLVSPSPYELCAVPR

[20] = target: MAP kinase-interacting serine/threonine-protein kinase 1 (Homo sapiens, UniProt Q9BUB5); experiment: Inhibition of N-terminal GST-tagged MNK1 kinase domain (37 to 341 residues) (unknown origin) expressed in Escherichia coli BL21(DE3) cells using JH3 peptide substrate preincubated for 10 mins followed by substrate addition measured after 60 mins by mobility shift assay
Chain of MAP kinase-interacting serine/threonine-protein kinase 1 (Q9BUB5 whole entry, the tested form may be a part): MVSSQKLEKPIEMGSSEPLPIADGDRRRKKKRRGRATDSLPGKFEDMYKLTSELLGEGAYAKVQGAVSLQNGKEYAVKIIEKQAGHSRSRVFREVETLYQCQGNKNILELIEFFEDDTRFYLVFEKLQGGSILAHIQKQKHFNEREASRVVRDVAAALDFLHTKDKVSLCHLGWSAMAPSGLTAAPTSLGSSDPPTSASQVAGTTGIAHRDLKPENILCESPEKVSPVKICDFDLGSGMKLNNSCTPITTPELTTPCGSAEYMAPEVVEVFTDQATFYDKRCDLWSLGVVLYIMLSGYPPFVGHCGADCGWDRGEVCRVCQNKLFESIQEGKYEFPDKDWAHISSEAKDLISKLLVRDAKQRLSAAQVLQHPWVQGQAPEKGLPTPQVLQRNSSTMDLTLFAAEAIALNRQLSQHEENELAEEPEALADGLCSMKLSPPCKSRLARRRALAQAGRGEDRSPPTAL

[21] = target: Platelet-derived growth factor receptor beta (Homo sapiens, UniProt P09619); experiment: Inhibition of human recombinant PDGFRbeta expressed in sf21 cells using Poly(Glu:Tyr) as substrate in presence of [gamma32P]ATP
[22] = Half life in CD1 mouse at 5 mg/kg, iv; format: ADME, organism-based; conditions: in vivo
Mus musculus [23] = experiment: Toxicity in NOD-SCID mouse xenografted with human K562 cells over expressing eIF4E assessed as body weight loss at 100 to 200 mg/kg, po qd administered through oral gavage for 14 days; format: organism-based; conditions: in vivo, 336 h
[24] = Clearance in CD1 mouse at 5 mg/kg, iv; format: ADME, organism-based; conditions: in vivo

CN1CCN(Cc2ccc(NC(=O)CNc3ccc(-c4ccc(NC(=O)C5CC5)nc4)cc3F)cc2C(F)(F)F)CC1
half-life [1]: 2.2 h | GI50 [2]: 1 nM | solubility thermodynamic at 18 h, 500 µM [3]: 183 µg/mL (≈ 313 µM) | GI50 [4]: 1 nM | inhibition [5]: > 99% | IC50 (Cytochrome P450 3A4): > 30000 nM | inhibition [6]: > 99% | clearance [7]: 50 mL/min/kg | IC50 [8]: 280 nM | Activity (Mus musculus [9]): Non-toxic | IC50 (Bcr/Abl fusion protein): 10 nM | Cmax [10]: 1210 ng/mL | IC50 [11]: 10 nM | inhibition [12]: > 99% | inhibition [13]: > 99% | GI50 [14]: 1 nM | IC50 [15]: 1510 nM | IC50 [16]: 21 nM | IC50 [17]: 272 nM | inhibition [18]: > 99% | Papp [19]: 30.6 ×10⁻⁶ cm/s | IC50 (Cytochrome P450 2D6): > 30000 nM | IC50 [20]: 200 nM | IC50 [21]: 1050 nM

CCN1CCN(Cc2ccc(NC(=O)CNc3ccc(-c4ccc(NC(=O)C5CC5)nc4)cc3)cc2C(F)(F)F)CC1
GI50 [2]: 30 nM | solubility thermodynamic at 18 h, 500 µM [3]: 128 µg/mL (≈ 220 µM) | GI50 [4]: 30 nM | inhibition [5]: > 99% | IC50 (Cytochrome P450 3A4): > 30000 nM | inhibition [6]: > 99% | IC50 [8]: 180 nM | half-life [22]: 2.14 h | IC50 (Bcr/Abl fusion protein): 89 nM | Cmax [10]: 2490 ng/mL | IC50 [11]: 16 nM | inhibition [12]: > 99% | inhibition [13]: > 99% | GI50 [14]: 15 nM | Activity (Mus musculus [23]): Non-toxic | IC50 [15]: 888 nM | IC50 [16]: 24 nM | IC50 [17]: 930 nM | inhibition [18]: > 99% | Papp [19]: 34.5 ×10⁻⁶ cm/s | IC50 (Cytochrome P450 2D6): > 30000 nM | IC50 [20]: 2520 nM | IC50 [21]: 1080 nM | clearance [24]: 45 mL/min/kg
